Source: ChEMBL document CHEMBL1139399, “Synthesis and biological evaluation of glucuronide prodrugs of the histone deacetylase inhibitor CI-994 for application in selective cancer chemotherapy” (Bioorg Med Chem, 2008)
In brackets after ≈: the same amount, converted by molar mass. Activity calls are given as the source filed them. The rule behind the calls is not given here.

Assays:
[1] = biological target: Histone deacetylase (Homo sapiens) (UniProt Q13547+O15379+Q9UBN7+Q92769+Q9UQL6+Q8WUI4+Q9BY41+Q96DB2+P56524+Q9UKV0+Q969S8); test: Inhibition of HDAC in human NCI-H661 cells assessed as histone H4 acetylation after 6 hrs in presence of beta-glucuronidase by Western blot analysis; assay type: cell-based
Outline: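 NCI-H661 cells (5 × 10^5) exposed 6 h with β-glucuronidase (40 U/ml) in medium; compounds at 100 µM, TSA control 100 nM, DMSO 0.1%. Laemmli buffer lysis, sonication, SDS–PAGE; blots probed with rabbit polyclonal anti-acetyl-histone H4 (1/500), α-tubulin loading control (1/2000), HRP secondaries (1/5000), ECL detection.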

[2] = Stability in 0.02M phosphate buffer at pH 2.1 after 72 hrs; assay type: physicochemical; conditions: pH 2.1, 72 h
Outline: (§1)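 Compounds held in 0.02 M phosphate buffer (pH 2.1 or pH 7 as per line) at 37 °C for 72 h; degradation followed by HPLC with UV detection.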

[3] = Aqueous solubility in phosphate buffer at pH 7; assay type: physicochemical
Outline: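 Solubility in 0.02 M phosphate buffer, pH 7; sample filtered through 0.45 µm filter, diluted in HPLC phase and quantified by HPLC (UV) against a calibration curve of 0.1–0.025 mg/mL prepared from a DMSO stock diluted in the same buffer.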

NCI-H661 [4] = test: Antiproliferative activity against human NCI-H661 cells after 48 hrs in presence of beta-glucuronidase; assay type: functional, cell-based; conditions: NCI-H661, 48 h
Outline: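 NCI-H661 cells in RPMI 1640 + 10% FCS (37 °C, 5% CO2); E. coli β-glucuronidase added to culture medium at 40 U/ml. 4 × 10^3 cells/well plated 24 h before compound, 48 h treatment, then XTT added and 4 h further incubation at 37 °C; absorbance at 480 nm. Three experiments in triplicate, standard deviation shown.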

[5] = Stability in 0.02M phosphate buffer at pH 7 after 72 hrs; assay type: physicochemical; conditions: pH 7, 72 h; outline: as §1
[6] = Stability in cell culture medium in presence of 10% foetal calf serum; assay type: ADME; conditions: cattle
Outline: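 Incubation in cell culture medium supplemented with 10% foetal calf serum at 37 °C; solution monitored by HPLC (UV detection) over 72 h.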

NCI-H661 [7] = test: Antiproliferative activity against human NCI-H661 cells after 48 hrs; assay type: functional, cell-based
Outline: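 NCI-H661 NSCLC cells grown in RPMI 1640 + 10% FCS, 37 °C, 5% CO2; 4 × 10^3 cells/well seeded, grown 24 h, then exposed to compound for 48 h without β-glucuronidase. XTT labeling mixture added, further 4 h at 37 °C, absorbance read at 480 nm. Three experiments in triplicate; standard deviation shown.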

Row | Activity [1] | Stability [2] | solubility [3] | IC50 (NCI-H661 [4]) | Stability [5] | Stability [6] | IC50 (NCI-H661 [7]; NCI-H661, 48 h) | Structure (SMILES) | Activity (NCI-H661 [7])
1 | Active | Stable | 1000 µg/mL (≈ 1560 µM) | 20 µM | Stable | Stable | – | CC(=O)Nc1ccc(C(=O)Nc2ccccc2NC(=O)OCc2ccc(O[C@@H]3O[C@H](C(=O)O)[C@@H](O)[C@H](O)[C@H]3O)c([N+](=O)[O-])c2)cc1 | inactive
2 | Active | Stable | 1000 µg/mL (≈ 2040 µM) | 20 µM | Stable | Stable | – | CC(=O)Nc1ccc(C(=O)Nc2ccccc2NC(=O)O[C@@H]2O[C@H](C(=O)O)[C@@H](O)[C@H](O)[C@H]2O)cc1 | inactive
3 | – | – | 80 µg/mL (≈ 297 µM) | – | – | – | 20 µM | CC(=O)Nc1ccc(C(=O)Nc2ccccc2N)cc1 [TACEDINALINE] | –
